How the values were obtained:
[1] = Oral bioavailability in mouse at 5 mg/kg; type: ADME, organism-based; conditions: in vivo
Outline: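 Single-dose PK study. The iv dose was given in 10% hydroxypropyl-β-cyclodextrin and the oral dose in 0.5% methylcellulose/1% Tween80. Mouse and rat received 1 mg/kg iv and 5 mg/kg po. Dog received 0.5 mg/kg iv and 4 mg/kg po. CL, Vss, t1/2, AUC, Cmax, tmax and F were derived.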

[2] = Toxicity in male mouse during 4-week repeated once daily oral-dose toxicity study; conditions: in vivo, time 4 weeks
Outline: (§1)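 Mice of both sexes were dosed orally once daily for 4 weeks at 40, 100, 250 and 625 mg/kg. Toxicity was assessed and the NOAEL determined.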

Mus musculus [3] = assay: In-vivo inhibition of 11beta-HSD1 activity in C57BL/6 mouse liver assessed as reduction in cortisone to-cortisol conversion at 3 to 30 mg/kg, po measured after 2 to 6 hrs by ELISA; type: functional, organism-based; conditions: dose 3-30 mg/kg, time 2-6 hrs
Outline: (§2)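 Male C57BL/6 mice dosed orally once at 3, 10 or 30 mg/kg in sterile water containing 0.5% methylcellulose and 1% Tween80, then sacrificed at 2 or 6 h. Liver and epididymal fat pads incubated ex vivo in culture medium containing cortisone. Cortisol formed was measured by ELISA and reported as % inhibition versus vehicle.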

Mus musculus [4] = assay: Improvement in lipid profile in C57BL/6-Lep^ob (ob/ob) mouse assessed as triglyceride level at 20 mg/kg, po dosed once daily for 25 days co-treated with 300 mg/kg. po QD for 25 days metformin (reference value: 90.9 +/- 5.5 mg/dl); conditions: time 25 day
[5] = Reduction in nonfasting blood glucose level in C57BL/6-Lep^ob (ob/ob) mouse at 20 mg/kg, po dosed once daily for 25 days relative to control; design: scale not given: the % may be the effect or the level left; conditions: time 25 day
[6] = In-vivo inhibition of 11beta-HSD1 activity in C57BL/6 mouse epididymal fat assessed as reduction in cortisone to-cortisol conversion at 30 mg/kg, po measured after 6 hrs by ELISA; type: functional; conditions: C57BL/6, Epididymal fat pad; outline: as §2
Cytochrome P450 2D6 = Cytochrome P450 2D6 (Homo sapiens, UniProt P10635); assay: Inhibition of CYP2D6 in pooled human liver microsomes using dextromethorphan as substrate in presence of NADPH incubated for 10 mins by LC-MS/MS analysis
Chain of Cytochrome P450 2D6 (P10635 whole entry): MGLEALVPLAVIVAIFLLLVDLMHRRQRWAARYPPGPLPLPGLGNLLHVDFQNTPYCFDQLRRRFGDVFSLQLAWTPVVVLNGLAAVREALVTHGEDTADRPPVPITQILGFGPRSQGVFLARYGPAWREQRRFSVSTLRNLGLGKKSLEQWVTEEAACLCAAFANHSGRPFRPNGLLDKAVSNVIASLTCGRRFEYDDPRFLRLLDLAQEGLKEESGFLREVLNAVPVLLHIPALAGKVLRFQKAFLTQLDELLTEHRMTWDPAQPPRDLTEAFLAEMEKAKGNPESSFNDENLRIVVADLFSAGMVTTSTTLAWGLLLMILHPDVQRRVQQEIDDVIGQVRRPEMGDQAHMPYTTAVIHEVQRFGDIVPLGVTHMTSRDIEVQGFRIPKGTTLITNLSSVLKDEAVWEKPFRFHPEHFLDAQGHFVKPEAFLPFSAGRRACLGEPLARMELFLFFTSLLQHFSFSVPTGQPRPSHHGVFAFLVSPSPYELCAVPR

Mus musculus [7] = assay: Improvement in lipid profile in C57BL/6-Lep^ob (ob/ob) mouse assessed as total cholesterol level at 20 mg/kg, po dosed once daily for 25 days co-treated with 300 mg/kg. po QD for 25 days metformin (reference value: 286.6 +/- 6.3 mg/dl); conditions: time 25 day
[8] = Clearance in dog at 0.5 mg/kg, iv; type: ADME, organism-based, Canis lupus familiaris; conditions: in vivo
Glucocorticoid receptor = biological target: T1, Glucocorticoid receptor (Homo sapiens, UniProt P04150); assay: Antagonist activity at glucocorticoid receptor (unknown origin)
T1 sequence (P04150 whole entry): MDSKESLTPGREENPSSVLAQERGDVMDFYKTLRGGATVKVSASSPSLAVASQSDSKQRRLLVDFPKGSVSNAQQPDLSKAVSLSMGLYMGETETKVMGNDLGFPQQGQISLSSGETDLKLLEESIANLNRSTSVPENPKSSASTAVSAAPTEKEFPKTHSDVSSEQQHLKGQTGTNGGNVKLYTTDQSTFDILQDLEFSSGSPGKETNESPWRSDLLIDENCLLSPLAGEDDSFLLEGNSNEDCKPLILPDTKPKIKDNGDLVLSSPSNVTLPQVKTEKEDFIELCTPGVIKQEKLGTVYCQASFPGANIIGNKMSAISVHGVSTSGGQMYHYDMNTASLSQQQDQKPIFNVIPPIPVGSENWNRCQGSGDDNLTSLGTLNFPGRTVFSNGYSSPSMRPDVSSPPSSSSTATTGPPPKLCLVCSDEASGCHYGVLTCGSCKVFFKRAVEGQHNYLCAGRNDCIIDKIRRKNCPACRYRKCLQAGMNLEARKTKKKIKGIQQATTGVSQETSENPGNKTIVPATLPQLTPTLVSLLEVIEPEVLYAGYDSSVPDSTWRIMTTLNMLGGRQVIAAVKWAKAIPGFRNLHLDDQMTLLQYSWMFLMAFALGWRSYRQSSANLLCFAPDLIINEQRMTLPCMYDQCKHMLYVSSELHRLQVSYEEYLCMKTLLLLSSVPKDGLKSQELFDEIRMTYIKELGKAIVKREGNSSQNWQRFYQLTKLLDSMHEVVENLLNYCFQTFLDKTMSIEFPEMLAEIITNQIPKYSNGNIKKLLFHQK

[9] = Toxicity in female mouse during 4-week repeated once daily oral-dose toxicity study; conditions: in vivo, time 4 weeks; outline: as §1
[10] = Ratio of drug level in adipose tissue to plasma of mouse at 10 mg/kg, po measured after 2 hrs post dose; type: ADME, organism-based
Outline: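 C57BL/6 mice received a single oral dose of 10 mg/kg in 0.5% methylcellulose/1% Tween80. Animals were sacrificed 2 h post-dose. Compound was measured in brain, liver, adipose and plasma (nmol/g), and tissue/plasma ratios were calculated.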

[11] = AUC in rat at 1 mg/kg, iv; type: ADME, organism-based; design: dose 1 mg/kg; conditions: in vivo
[12] = Clearance in mouse at 1 mg/kg, iv; type: ADME, organism-based; conditions: in vivo
[13] = Toxicity in female dog during 4-week repeated once daily oral-dose toxicity study; design: species or system Canis lupus familiaris; conditions: in vivo, time 4 weeks
Outline: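 Dogs of both sexes were dosed orally once daily for 4 weeks at 25, 100 and 400 mg/kg. Toxicity was assessed and the NOAEL determined.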

[14] = Toxicity in dog assessed as induction of abnormal changes in cardiovascular system up to 400 mg/kg, po; type: organism-based, Canis lupus familiaris; conditions: in vivo
Outline: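 Dogs fitted with telemetry were given oral doses of up to 400 mg/kg. Cardiovascular and respiratory systems were monitored for abnormal changes.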

[15] = In-vivo inhibition of 11beta-HSD1 activity in C57BL/6 mouse epididymal fat assessed as reduction in cortisone to-cortisol conversion at 3 mg/kg, po measured after 6 hrs by ELISA; type: functional; conditions: C57BL/6, Epididymal fat pad; outline: as §2
Mus musculus [16] = assay: Toxicity in mouse assessed as induction of abnormal changes in central nervous system up to 1000 mg/kg, po; conditions: in vivo
[17] = AUC in dog at 4 mg/kg, po; type: ADME, organism-based, Canis lupus familiaris; design: dose 4 mg/kg; conditions: in vivo

C[C@@H]1CN(c2ccc(S(C)(=O)=O)cc2F)CCN1c1nccc(C(=O)NC2C3CC4CC2CC(O)(C4)C3)n1 (some centres undefined)
bioavailability [1]: 96% | NOAEL at 672 h [2]: 625 mg/kg | inhibition (Mus musculus [3]): Dose-dependent effect | Activity (Mus musculus [4]): 84.1 mg/dL | Activity [5]: 26% | inhibition in vivo at 30 mg/kg [6]: 93% | IC50 (Cytochrome P450 2D6): > 10 µM | Activity (Mus musculus [7]): 235 mg/dL | clearance [8]: 6 mL/min/kg | EC50 (Glucocorticoid receptor): > 5 µM | NOAEL at 672 h [9]: 625 mg/kg | Kp at 2 h [10]: 0.62 | AUC [11]: 1120 ng·h/mL | clearance [12]: 7 mL/min/kg | NOAEL at 672 h [13]: 400 mg/kg | Activity [14]: Non-Toxic | inhibition in vivo at 3 mg/kg [15]: 84% | Activity (Mus musculus [16]): Non-Toxic | AUC [17]: 11500 ng·h/mL
